Measured values published in ChEMBL document CHEMBL1149457, “Effects of amino acid chirality and the chemical linker on the cell permeation characteristics of cyclic prodrugs of opioid peptides” (J Med Chem, 2006).

What was measured:
Type in all cases: ADME, cell-based
Conditions in all cases: human
Caco-2 [1] = assay: Ratio of permeability from basolateral to apical over apical to basolateral side of the Caco-2 cell membrane in presence of 20 uM cyclosporin A
In short: (§1)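 Caco-2 monolayers (passages 30-39) were grown 21-28 days on polyester Transwell membranes, with batch integrity checked by [14C]-mannitol flux. Bidirectional transport (n = 3) was run at 37 °C with shaking, using peptide at 20 µM final in HBSS pH 7.4 with 0.4% DMSO and inhibitor in HBSS. Sampling continued up to 160 min, with LC-MS-MS quantitation. Papp BL-to-AP/AP-to-BL ratio.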

Caco-2 [2] = assay: Ratio of permeability from basolateral to apical over apical to basolateral side of the Caco-2 cell membrane in presence of 10 uM GF 120918; in short: as §1
Caco-2 [3] = assay: Ratio of permeability from basolateral to apical over apical to basolateral side of the Caco-2 cell membrane in presence of 50 uM MK 571; in short: as §1
Caco-2 [4] = assay: Ratio of permeability from basolateral to apical over apical to basolateral side of the Caco-2 cell membrane in presence of 2 uM GF 120918; in short: as §1

Structure (SMILES)	Ratio (Caco-2 [1])	Ratio (Caco-2 [2])	Ratio (Caco-2 [3])	Ratio (Caco-2 [4])
CC(C)C[C@@H]1NC(=O)[C@H](Cc2ccccc2)NC(=O)CNC(=O)[C@H](C)NC(=O)[C@H](Cc2ccc(O)cc2)NC(=O)/C=C\c2ccccc2OCOC1=O	12	1.9		
CC(=O)N[C@@H](Cc1ccc(O)cc1)C(=O)N[C@@H](C)C(=O)NCC(=O)N[C@@H](Cc1ccccc1)C(=O)N[C@H](CC(C)C)C(N)=O	1.2	1	3.8	
CC(=O)N[C@@H](Cc1ccc(O)cc1)C(=O)N[C@H](C)C(=O)NCC(=O)N[C@@H](Cc1ccccc1)C(=O)N[C@@H](CC(C)C)C(N)=O	2.4	1.1	1.1	
CC(C)C[C@H]1NC(=O)[C@H](Cc2ccccc2)NC(=O)CNC(=O)[C@H](C)NC(=O)[C@H](Cc2ccc(O)cc2)NC(=O)/C=C\c2ccccc2OCOC1=O	6.1	2.1		5.4
CC(C)C[C@H]1NC(=O)[C@H](Cc2ccccc2)NC(=O)CNC(=O)[C@@H](C)NC(=O)[C@H](Cc2ccc(O)cc2)NC(=O)/C=C\c2ccccc2OCOC1=O		2.8	4.9	13
CC(C)C[C@@H]1NC(=O)[C@H](Cc2ccccc2)NC(=O)CNC(=O)[C@@H](C)NC(=O)[C@H](Cc2ccc(O)cc2)NC(=O)/C=C\c2ccccc2OCOC1=O	14	2.3	2.8	5
